High-throughput results: PubChem, several laboratories
MDM2 E3 inh: MDM2-luciferase reporter signal enhancers, primary screen, MDM2 E3 ligase inhibitor project, cell-based, luminescence, 1536-well | E3 ubiquitin-protein ligase Mdm2 (Homo sapiens), Q00987 | cell-based MDM2 ubiquitination luciferase reporter, 2 h; 0 = plate control, 100 = twice control, blank-subtracted | signal enhancement, % at 5 µM | actives 0.11% (n = 210,000) | AID 1230, 2008;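 active = signal enhancement of 30% or more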;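 note: luminescence tracks abundance of the self-degrading MDM2-luciferase fusion protein; higher signal means inhibition of MDM2 E3 ligase activity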
Target sequence (Q00987 whole entry, looked up, the tested form may be a part): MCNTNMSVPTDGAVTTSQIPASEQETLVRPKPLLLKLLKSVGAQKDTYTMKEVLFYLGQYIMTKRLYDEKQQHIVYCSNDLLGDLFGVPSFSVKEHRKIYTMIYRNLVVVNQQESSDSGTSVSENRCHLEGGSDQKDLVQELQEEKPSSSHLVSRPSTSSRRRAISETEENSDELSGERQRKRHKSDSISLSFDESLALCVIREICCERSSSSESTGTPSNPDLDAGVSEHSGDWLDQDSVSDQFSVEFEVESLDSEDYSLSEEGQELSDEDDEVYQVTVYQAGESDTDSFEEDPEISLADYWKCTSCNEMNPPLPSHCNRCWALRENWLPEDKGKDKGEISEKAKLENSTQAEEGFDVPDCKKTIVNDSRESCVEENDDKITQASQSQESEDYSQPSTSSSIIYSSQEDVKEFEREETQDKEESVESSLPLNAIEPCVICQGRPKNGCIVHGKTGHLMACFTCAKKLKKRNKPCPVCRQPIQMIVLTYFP
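Material: Stable MDM2–luciferase fusion reporter cells | Amount: 2000 cells seeded into each well | Dosing: One concentration, 5 µM, with 0.2% DMSO | Incubation: 4 h cell settling then 2 h compound exposure, 37 °C | Measured by: Luciferase luminescence | Read-out basis: % enhancement relative to plate controls after blank subtraction | Benchmarks: Control and blank well means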
TNF death inh: inhibitors of TNF-alpha triggered necroptosis, primary screen, cell-based, Jurkat FADD-/-, single concentration; actives 0.068% (n = 220,000); Jurkat FADD-/- TNF necroptosis rescue, ATP luminescence, 24 h; 0 = TNF only, 100 = no-TNF cells; AID 463075, 2010; activation (protection from cell death), % at 10 µM;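 active = activation, meaning protection from cell death, of at least 50% relative to plate controls; inactive = activation below 50%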;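 note: necroptosis triggered by 40 ng/mL TNF-alpha added together with compound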
Pf gametocyte: late stage P. falciparum gametocyte viability inhibitors, primary screen, ATP luminescence, HTS; P. falciparum stage V gametocytes, 24 h; inhibition, % at 10.9 µM; actives 0.065% (n = 150,000);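 active = inhibition above the mean plus 3 SD of compounds within the control limits, set per campaign, cut at about 38% in these data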
zVAD death inh: inhibitors of zVAD-triggered necroptosis, primary screen, L929 cells | actives 0.38% (n = 220,000) | L929 zVAD necroptosis rescue, ATP luminescence, 24 h; with zVAD 60 µM | viability rescue, % at 10 µM | AID 1377, 2008;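 active = activation, scaled between plate controls, above about 75%, limit read from the data; inactive = activation under that limit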
Wee1 degr inh: Wee1 degradation inhibitors, primary screen, cell-based, HeLa, Wee1K328M-luciferase, luminescence; Wee1-like protein kinase (Homo sapiens), P30291; HeLa Luc-Wee1K328M stability; 100% = proteasome inhibitor MG132 effect; reporter increase, % at 5 µM; actives 1.2% (n = 220,000);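 active = activation above the mean of all tested compounds plus 3 SD, set per screening run, cut at about 8.8% in these data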;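 note: cells exposed to compound for 20 h before luminescence read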
zVAD necrop conf: inhibitors of zVAD-triggered necroptosis in L929, confirmation, L929 cells, duplicate runs; actives 16% (n = 760); activation (protection from necroptosis), % at 10 µM; AID 463117, 2010; L929 zVAD-induced necroptosis rescue, ATP luminescence, 24 h; shares compounds with zVAD death inh;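 active = mean protection from necroptosis of at least 50% over duplicate tests; inactive = mean protection below 50%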
Each line names hits and unclear results; the compound was inactive in the other large screens (follow-up assays come after a bar, where shown). This is a sample that favours compounds with a hit; in the whole collection about 1.6% have one here.

COc1ccccc1C1CCN(Cc2c(C)[nH]c3ccccc23)CC1	zVAD death inh 76 | zVAD necrop conf inactive
Cc1cn(-c2cc(C(=O)Nc3ccc(C)c(NC(=O)N4CCNC4=O)c3)cc(C(F)(F)F)c2)cn1	zVAD death inh 79 (no result: Wee1 degr inh) | zVAD necrop conf 51
O=C(CCSc1ccccc1)Nc1nnc(-c2ccccc2)o1	none (no result: Pf gametocyte)
Cc1ccc(C(=O)NCC2CCCO2)cc1N1CCCC1=O (centres undefined)	none
COc1ccc(C(=O)Nc2ccccc2C(=O)Nc2ccc(C(=O)O)cc2)cc1	none (no result: MDM2 E3 inh, TNF death inh, zVAD death inh, Wee1 degr inh)
C=CCN(c1ccc(C(=O)OC)cc1)S(=O)(=O)c1ccccc1	none
Cc1ccc2nc3ccc(N4CCCCCCC4)nn3c(=O)c2c1	zVAD death inh 87 (no result: Pf gametocyte) | zVAD necrop conf inactive
CN(Cc1cnn(C)c1)C(=O)CC1C(=O)NCCN1Cc1cccc(Oc2ccccc2)c1 (centres undefined)	none
Cn1c(N)c(C(=O)CSc2ccc3c(c2)OCCO3)c(=O)n(C)c1=O	none
Cc1cc(C)nc(SCC(=O)c2c(N)n(C)c(=O)n(C)c2=O)n1	zVAD death inh 76 (no result: Pf gametocyte) | zVAD necrop conf inactive
CCN(CC)CCCNC(=O)c1cc(Sc2nnc(C)s2)nc2ccccc12	zVAD death inh 79 | zVAD necrop conf inactive
CN(C(=O)COC(=O)c1sc2ccccc2c1Cl)C1CCCCC1	none
CNC(=O)c1cc(Nc2nnc(-c3ccc(O)cc3)c3ccccc23)ccc1OC	zVAD death inh 80 | zVAD necrop conf inactive
Cc1ccc(NC(=O)COc2ccc(-c3nnco3)cc2)cc1S(=O)(=O)N1CCOCC1	zVAD death inh 78 | zVAD necrop conf inactive
Cc1cnc(NC(=O)Nc2ccc(Cl)cc2)s1	zVAD death inh 78 | zVAD necrop conf inactive
CC(C)(C)c1ccc(-c2nc(C#N)c(NCc3cccnc3)o2)cc1	zVAD death inh 78 | zVAD necrop conf inactive
O=C(Nc1ccc(F)cc1)Nc1ccc(Cl)cn1	zVAD death inh 76 | zVAD necrop conf inactive
CC(C)OCCCNC(=S)Nc1ccc(S(N)(=O)=O)cc1	zVAD death inh 75 | zVAD necrop conf inactive
Cc1ccc2nc3ccc(N4CCN(C)CC4)nn3c(=O)c2c1	none (no result: Pf gametocyte)
O=C(COc1ccccc1)Nc1ccc2[nH]c(=O)[nH]c2c1	zVAD death inh 76 | zVAD necrop conf inactive
CC(CS(=O)(=O)c1ccccc1[N+](=O)[O-])N1CCOCC1 (centres undefined)	none (no result: Pf gametocyte)
CCN1CCN(Cc2nc3c(c(=O)n(C)c(=O)n3C)n2CCc2ccccc2)CC1	none (no result: MDM2 E3 inh, Pf gametocyte, zVAD death inh)
O=C(N/N=C/c1cccs1)c1cc(-c2ccncc2)nc2ccccc12	none
COc1ccc(OC)c(CCNC(=O)Cn2cccc2C(=O)c2ccccc2C)c1	none
CCOc1cc(/C=C2/SC(=S)NC2=O)ccc1OC(=O)c1ccco1	zVAD death inh 79 | zVAD necrop conf inactive
COc1cc(NC(=O)c2cccnc2Sc2ccc(Cl)cc2)cc(OC)c1OC	zVAD death inh 77 | zVAD necrop conf inactive
Cc1ccc(NC(=O)c2cc(-c3ccco3)nc3ccccc23)cc1S(=O)(=O)N1CCOCC1	zVAD death inh 77 (no result: Pf gametocyte) | zVAD necrop conf inactive
CCOc1ccc2nc(NC(=O)C3CCCN(S(=O)(=O)c4cccs4)C3)sc2c1 (centres undefined)	zVAD death inh 88 | zVAD necrop conf inactive
CCn1c(=NC(=O)c2ccc(S(=O)(=O)N3CCOCC3)cc2)sc2cccc(OC)c21	zVAD death inh 77 | zVAD necrop conf inactive
O=C(NC1CCN(Cc2ccccc2)CC1)c1ccc(N2CC3CC(C2)c2cccc(=O)n2C3)c([N+](=O)[O-])c1 (centres undefined)	none
CCc1ccc2c(c1)C(=O)C(=O)N2CC(=O)Nc1ccc(NC(=O)c2ccccn2)cc1	zVAD death inh 78 | zVAD necrop conf inactive
CCOC(=O)Cc1csc(NC(=S)NC(=O)c2ccccc2Br)n1	none
O=C(COC(=O)c1ccc(-c2nnc(-c3ccccc3)o2)cc1)c1ccccc1	zVAD death inh 78 (no result: Pf gametocyte) | zVAD necrop conf inactive
CCOc1ccc(C(=O)NCC(=O)OCc2cc(C(C)=O)ccc2OC)cc1	none
O=C(CSc1nc2ccc(Cl)cc2[nH]1)N1CCN(C(=O)c2ccco2)CC1	zVAD death inh 85 | zVAD necrop conf inactive
COc1ccccc1NC(=O)/C(=N/OCc1ccc(C#N)cc1)C(C)=O	zVAD death inh 76 | zVAD necrop conf inactive
CN(Cc1nc(Cc2ccccc2F)no1)[C@@H]1CS(=O)(=O)C[C@H]1O	none
CCc1ccc(NC(=O)CSc2nc3n[nH]c(C)c3c(=N)n2-c2cccc(OC)c2)cc1	zVAD death inh 91 (no result: Pf gametocyte) | zVAD necrop conf 56
COc1ccccc1C(=O)NNC(=S)Nc1ccccc1	none
CC(C)OC(=O)N(C)c1ccc(C(O)(C(F)(F)F)C(F)(F)F)cc1	zVAD death inh 77 (no result: Pf gametocyte) | zVAD necrop conf inactive
CCc1cccc2c(C(=O)COC(=O)c3ccc(O)cc3)c[nH]c12	zVAD death inh 77 | zVAD necrop conf 74
NC(=S)NC(=O)/C=C/c1ccccc1	zVAD death inh 83 (no result: Pf gametocyte) | zVAD necrop conf inactive
CC(=O)CSc1nnc(Cc2ccc([N+](=O)[O-])cc2)o1	none (no result: Pf gametocyte)
Fc1nc(N2CCCC2)c(F)c(Oc2ccccc2Oc2c(F)c(F)nc(N3CCCC3)c2F)c1F	none (no result: Pf gametocyte)
COc1ccccc1CN1C[C@@H]2C[C@@H](c3ccccc3OC)N3CCC[C@@]23C1=O	none
Cc1ccc(CN2CCN(CC(=O)N/N=C/c3ccccc3F)CC2)cc1	none
Cc1ccc(S(=O)(=O)Nc2cccc3ncccc23)s1	zVAD death inh 75 (no result: Pf gametocyte) | zVAD necrop conf inactive
CS(=O)(=O)N1CCc2cc(S(=O)(=O)Nc3ccc4c(c3)OCCO4)ccc21	none
COc1ccc(Nc2nc(C(=O)N3CCc4cc(OC)c(OC)cc4C3)cs2)cc1	none (no result: MDM2 E3 inh)
Cc1ccccc1C(=O)NC(=S)Nc1ccc2[nH]c(=O)[nH]c2c1	zVAD death inh 76 | zVAD necrop conf inactive
CN(CC1CCN(CCc2cccc(C(F)(F)F)c2)CC1)C(=O)c1ccccc1	none (no result: MDM2 E3 inh, TNF death inh, zVAD death inh, Wee1 degr inh)
O=C(CN1C(=O)C2C3C=CC(C4CC34)C2C1=O)Nc1cnc2ccccc2c1 (centres undefined)	zVAD death inh 75 (no result: Pf gametocyte) | zVAD necrop conf inactive
CC1=CC(=O)C(C(C)C)=C/C1=N\OC(=O)c1cccc2nc(C)oc12	zVAD death inh 87 | zVAD necrop conf inactive
O=C(NNC(=O)c1ccc(NC(=O)c2ccccc2)cc1)Nc1ccccc1	zVAD death inh 76 | zVAD necrop conf inactive
CC(=O)Nc1cccc(/C(C)=N/Nc2nc3ccccc3s2)c1	zVAD death inh 78 | zVAD necrop conf inactive
